This note sets out measurements from ChEMBL document CHEMBL4229356, “Synthesis and antikinetoplastid evaluation of bis(benzyl)spermidine derivatives” (Eur J Med Chem, 2018).

Activity calls are given as the source filed them. The rule behind the calls is not given here. A value given as a limit tells only on which side of the number the result lay.

Data set [1] is described as follows: Selectivity index, ratio of CC50 for mouse RAW264.7 cells to IC50 for Leishmania donovani LV9 axenic amastigotes incubated for 72 hrs by resazurin dye based assay. The data set is classed as toxicity. The note with it: read-out: Ratio CC50/IC50. (In general: Resazurin is reduced to fluorescent resorufin, in cell work by metabolically active cells.)
Data set [2] relates to Trypanosoma brucei gambiense. The data set can be described thus: Trypanocidal activity against Trypanosoma brucei gambiense FeoITMAP/1893 after 72 hrs by resazurin dye based assay. The data set is classed as functional, organism-based. The note with it: FeoITMAP/1893, 72 h. In outline: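 T. b. gambiense Feo was grown in supplemented IMDM with 10% FBS. Cells at 4.10⁴/mL were exposed 72 h at 37 °C, 5% CO2 in the dark to two-fold dilutions. Resazurin (450 µM solution) was added for 6 h and read at OD570/OD600. Result given as IC50; pentamidine was the reference.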

For data set [3], the system named is Leishmania donovani. The data set can be described thus: Antiparasitic activity against Leishmania donovani amastigotes.
A short description of data set [4]: Cytotoxicity against mouse RAW264.7 cells assessed as reduction in cell viability after 48 hrs by resazurin assay. The format is cell-based. In outline:
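RAW 264.7 macrophages at 2.10⁴/well were preincubated 24 h, then exposed 48 h at 37 °C, 5% CO2 to two-fold dilutions in DMEM. Resazurin was added for 4 h in the dark and read at OD570/OD600. Result given as CC50.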

A short description of data set [5]: Selectivity index, ratio of CC50 for mouse RAW264.7 cells to IC50 for Trypanosoma brucei gambiense FeoITMAP/1893. The data set is classed as toxicity. The note with it: read-out: Ratio CC50/IC50.
Data set [6] deals with Leishmania donovani. Description: Antiparasitic activity against Leishmania donovani LV9 axenic amastigotes incubated for 72 hrs by resazurin dye based assay. The format is functional, organism-based. The note with it: LV9, 72 h. In outline: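 LV9 axenic amastigotes were derived from promastigotes in M-199 at pH 5.5, 37 °C, 5% CO2, and used in log phase. Cells at 10⁶/mL were exposed 72 h to two-fold dilutions from 100 to 0.02 μM. Resazurin was then added for 24 h in the dark and read at OD570/OD600. IC50 is relative to excipient-only controls; miltefosine was the reference.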

The test system of data set [7] is Leishmania donovani. Description: Antiparasitic activity against Leishmania donovani LV9 axenic intramacrophage amastigotes infected in mouse RAW264.7 cells incubated for 48 hrs by Sybr Green 1 dye based fluorescence assay. The data set is classed as functional, organism-based. The note with it: LV9, RAW264.7, 48 h. In outline:
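RAW 264.7 cells at 2.10⁴/well were infected 24 h with axenic amastigotes at a 16:1 parasite to macrophage ratio, then extracellular parasites were removed. Cells were treated 48 h with two-fold dilutions from 100 µM. They were then lysed (freeze-thaw, proteinase K, 55 °C overnight) and total DNA read by SYBR Green I fluorescence against untreated infected cells. Result given as IC50.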

The test system of data set [8] is Trypanosoma brucei brucei. Description: Antitrypanosomal activity against Trypanosoma brucei brucei CMP infected in Swiss mouse assessed as change in mean survival time at 10 mg/kg, ip administered as single dose measured up to 30 days. The format is functional. In short, it runs like this:
(§1)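 Swiss mice infected ip with 10,000 T. b. brucei CMP trypanosomes, randomly grouped (six per batch), then given one ip dose of 100 or 10 mg/kg; controls received pentamidine, melarsamine or excipient. Parasitemia followed at days 2, 3, 4 and 30; deaths recorded by day post-treatment; efficacy as mean survival time minus that of excipient-treated controls (days ± SD).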

The nature of data set [9]: Stability in human plasma by HPLC analysis. The data set is classed as ADME, cell-free. The note with it: read-out: Stability. In outline: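 Human plasma was diluted 10-fold in PBS and incubated with 1 mM compound solutions for 0, 2 and 12 h at 37 °C. Samples were quenched with ice-cold acetonitrile, centrifuged, filtered and analysed by C18 reversed-phase HPLC at 25 °C.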

For data set [10], the system named is Trypanosoma brucei brucei. Description: Antitrypanosomal activity against Trypanosoma brucei brucei CMP infected in Swiss mouse assessed as change in mean survival time at 100 mg/kg, ip administered as single dose measured up to 30 days. The format is functional. In short, it runs like this:
as §1

The test system of data set [11] is Mus musculus. Description: Toxicity in Swiss mouse assessed as death at 100 mg/kg, ip administered as single dose measured up to 30 days. The format is organism-based. The note with it: in vivo, 720 h. In outline:
as §1

Data set [12] deals with Mus musculus. Description: Toxicity in Swiss mouse assessed as death at 10 mg/kg, ip administered as single dose measured up to 30 days. The data set is classed as organism-based. The note with it: in vivo, 720 h. In outline:
as §1

Data set [13] can be described thus: Stability in human liver S9 fraction at 0.1 to 1 mM up to 12 hrs in presence of NADPH. The format is ADME, subcellular. The note with it: s9, 12 h, 1000 µM. In outline:
(§2)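 Pooled human liver S9 was diluted 20-fold in PBS (1 mg/ml protein). Compound solutions of 100 μM and 1 mM were incubated 0 and 12 h at 37 °C, with or without 1 mM NADPH.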

Data set [14] in a line: Stability in human liver S9 fraction at 0.1 to 1 mM up to 12 hrs in absence of NADPH. The format is ADME, subcellular. The note with it: s9, 12 h, 1000 µM. In short, it runs like this:
as §2

Data set [15] deals with Leishmania donovani. The data set can be described thus: Antileishmanial activity against Leishmania donovani infected in Balb/c mouse at 2 mg/kg/day, ip for 5 consecutive days. The data set is classed as functional, organism-based. In short, it runs like this:
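Balb/c mice infected with L. donovani; 2 mg/kg/day given intraperitoneally on five consecutive days, total 10 mg/kg.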

The target in data set [16] is Trypanothione reductase (Trypanosoma brucei brucei) (UniProt P39051). The data set can be described thus: Inhibition of Trypanosoma brucei trypanothione reductase at 40 uM using 40 uM TS2 as substrate in presence of NADPH by spectrophotometric method relative to control. In outline: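 Recombinant T. brucei TryR (5-10 mU) in 40 mM Hepes, 1 mM EDTA, pH 7.5, with 100 μM NADPH, 5% DMSO, at 25 °C. Inhibitor was fixed at 40 μM; TS2 at 100 or 40 μM started the reaction. NADPH consumption was followed at 340 nm and % inhibition taken against DMSO-matched controls. Run in triplicate, mean ± SD.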
Chain of Trypanothione reductase (Trypanosoma brucei brucei) (P39051 whole entry, looked up): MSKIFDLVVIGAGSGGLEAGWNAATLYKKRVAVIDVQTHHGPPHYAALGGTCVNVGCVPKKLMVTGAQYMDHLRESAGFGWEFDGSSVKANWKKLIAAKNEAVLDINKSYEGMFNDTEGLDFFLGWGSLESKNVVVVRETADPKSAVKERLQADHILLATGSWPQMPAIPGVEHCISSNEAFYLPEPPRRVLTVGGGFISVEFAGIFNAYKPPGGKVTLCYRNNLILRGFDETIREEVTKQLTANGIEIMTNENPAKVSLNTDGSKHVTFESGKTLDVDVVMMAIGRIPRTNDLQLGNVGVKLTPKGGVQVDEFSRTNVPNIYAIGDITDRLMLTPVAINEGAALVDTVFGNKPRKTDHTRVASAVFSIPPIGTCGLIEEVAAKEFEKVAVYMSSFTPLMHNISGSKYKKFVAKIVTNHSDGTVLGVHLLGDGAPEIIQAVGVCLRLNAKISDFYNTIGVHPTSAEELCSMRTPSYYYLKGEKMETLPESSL

The target of data set [17] is T1, Trypanothione reductase (Trypanosoma brucei brucei, UniProt P39051). The data set can be described thus: Mixed-type inhibition of Trypanosoma brucei trypanothione reductase assessed as enzyme-inhibitor complex using varying levels of TS2 as substrate in presence of NADPH by Lineweaver-Burk plot analysis. In short, it runs like this: (§3)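 TryR assay in Hepes/EDTA buffer pH 7.5 with 100 μM NADPH at 25 °C, started with TS2 and read at 340 nm. Inhibition type was assigned from a Lineweaver-Burk plot.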
T1 sequence (P39051 whole entry): as the sequence (P39051 whole entry, looked up) above

Data set [18] has as its target T1, Trypanothione reductase. The data set can be described thus: Inhibition of Trypanosoma brucei trypanothione reductase using TS2 as substrate in presence of NADPH by spectrophotometric method.
Data set [19] deals with T1, Trypanothione reductase. Description: Mixed-type inhibition of Trypanosoma brucei trypanothione reductase assessed as enzyme-inhibitor-substrate complex using varying levels of TS2 as substrate in presence of NADPH by Lineweaver-Burk plot analysis. In outline: as §3

For `NCCCCNCCCN(Cc1ccc(OCc2ccccc2)cc1)Cc1ccc(OCc2ccccc2)cc1`, the selectivity ratio at 72 h in [1] was above 1.4. In addition, the IC50 is 35.5 µM in data set [2], above 3.9 µM in data set [3], 72.2 µM in data set [6] and above 100 µM in data set [7]. Besides, in [4], the CC50 at 48 h is above 100 µM. In addition, the selectivity ratio in [5] was above 2.8.

On to `NC1CCC(NCCCN(Cc2ccc(F)cc2)Cc2ccc(F)cc2)CC1` (stereo unspecified), for which the Survival in [8] is 0 days; in [10], -2.3 days. The half-life in [9] is above 12 h. Further, the figures for the Activity entry in data set [11] and in data set [12] were “Toxic” and “Non-Toxic”, respectively. In addition, the figures for the IC50 in [2], in [6] and in data set [7] were 0.4 µM, 44.4 µM and 12.4 µM, respectively. In data set [4], the CC50 at 48 h was 4.4 µM. The selectivity ratio in data set [5] was determined as 11. The Stability entry in [13] and in data set [14] was “Stable” throughout. In data set [15], the result was inactive.

Turning to `NCCCCNCCCN(Cc1ccccc1)Cc1ccccc1`, the inhibition in data set [16] is above 50%. Besides, the Ki in data set [17] was 7.5 µM; in data set [19], 20 µM. Besides, the half-life in data set [9] was above 12 h. Besides, the IC50 in [2] was 8.8 µM; in data set [18], 8.8 µM; in [3] it was 25 µM; in data set [6], above 100 µM; in data set [7], 27.4 µM. Besides, in data set [4], the cytotoxic concentration (CC50) at 48 h amounted to 17.7 µM. In addition, in data set [5], the selectivity ratio is 2.

One may read the IC50 as the midpoint of a concentration-inhibition curve. One may read the CC50 as the concentration giving 50% cytotoxicity. The inhibition is the drop in the measured response relative to a control, in per cent. As usually defined, the Ki is the dissociation constant of the complex between target and ligand, obtained from inhibition or displacement.
